From ChEMBL document CHEMBL4330171, “Characterization of the Biosynthetic Gene Cluster for the Antibiotic Armeniaspirols in Streptomyces armeniacus” (2019) come the findings set out here.

The test system of experiment [1] is Staphylococcus aureus. Nature of the experiment: Antibacterial activity against Staphylococcus aureus Newman after 24 hrs by broth microdilution assay. It is filed as functional. In short, it runs like this:
(§1)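 Twofold serial dilutions in LB broth, inoculated to a final 1 × 10^5 to 3 × 10^5 CFU/mL. Incubation at 37 °C for 24 h. MIC read visually as the lowest concentration giving no turbidity.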

Experiment [2] has as its system Staphylococcus aureus. Put plainly: Antibacterial activity against methicillin-resistant Staphylococcus aureus USA300 after 24 hrs by broth microdilution assay. The class given is functional. The settings on record: USA300, 24 h. On the technique in general: Dilution methods test growth across graded concentrations, often in twofold steps.
Another experiment deals with Enterococcus faecium. Put plainly: Antibacterial activity against Enterococcus faecium ATCC 19434 after 24 hrs by broth microdilution assay. It is filed as functional. The settings on record: ATCC 19434, 24 h. In short, it runs like this: as §1
The subject of another experiment is Enterococcus faecalis. Put plainly: Antibacterial activity against Enterococcus faecalis FA2-2 after 24 hrs by broth microdilution assay. It is filed as functional. In short, it runs like this:
as §1

The subject of a further experiment is Bacillus subtilis. Nature of the experiment: Antibacterial activity against Bacillus subtilis 168 after 24 hrs by broth microdilution assay. The class given is functional. The settings on record: subsp. subtilis str. 168, 24 h. Put shortly:
as §1

The next experiment has as its system Escherichia coli. Put plainly: Antibacterial activity against Escherichia coli MG1655 after 24 hrs by broth microdilution assay. It is filed as functional, organism-based. The settings on record: K-12 substr. MG1655. Put shortly:
as §1

A further experiment relates to Acinetobacter baumannii. Nature of the experiment: Antibacterial activity against Acinetobacter baumannii ATCC 19606 after 24 hrs by broth microdilution assay. It is filed as functional, organism-based. The settings on record: ATCC 19606 = CIP 70.34 = JCM 6841. In short, it runs like this:
as §1

The subject of a further experiment is Pseudomonas aeruginosa. Nature of the experiment: Antibacterial activity against Pseudomonas aeruginosa PAO1 after 24 hrs by broth microdilution assay. The class given is functional, organism-based. Put shortly:
as §1

A further experiment relates to Klebsiella pneumoniae. Put plainly: Antibacterial activity against Klebsiella pneumoniae ATCC 35657 after 24 hrs by broth microdilution assay. It is filed as functional, organism-based. In short, it runs like this:
as §1

A further experiment relates to Salmonella typhimurium. Put plainly: Antibacterial activity against Salmonella typhimurium ATCC 14028 after 24 hrs by broth microdilution assay. It is filed as functional, organism-based. The note with it: Salmonella enterica subsp. enterica serovar Typhimurium. Put shortly:
as §1

A further experiment concerns Shigella dysenteriae. Put plainly: Antibacterial activity against Shigella dysenteriae ATCC 13313 after 24 hrs by broth microdilution assay. The class given is functional, organism-based.

The term MIC denotes the smallest concentration in the dilution series that meets the test's criterion for growth inhibition.

The structures appear in SMILES notation. ≈ marks a conversion by molar mass, not a printed value. Calls of active or inactive are those of the source.

In the case of `CC[C@H](C)CCCc1c(O)ccc2c1O[C@@]1(C=C(Cl)C(=O)N1C)C2=O`, the minimum inhibitory concentration (MIC) in the experiment with Staphylococcus aureus [1] was 2 µg/mL (≈ 5.5 µM); against Staphylococcus aureus [2], 8 µg/mL (≈ 22 µM); against Enterococcus faecium it was more than 32 µg/mL; with Enterococcus faecalis it was more than 32 µg/mL; against Bacillus subtilis, 8 µg/mL (≈ 22 µM). The outcome with Escherichia coli, with Acinetobacter baumannii, in the experiment on Pseudomonas aeruginosa, in the experiment with Klebsiella pneumoniae, in the experiment with Salmonella typhimurium and in the experiment on Shigella dysenteriae was inactive.
Take `CCCCCCc1c(O)ccc2c1O[C@]1(NC(=O)C(Cl)=C1Cl)C2=O`: the MIC with Staphylococcus aureus [1] was 8 µg/mL (≈ 21.6 µM); against Staphylococcus aureus [2], 16 µg/mL (≈ 43.2 µM); against Enterococcus faecium, 32 µg/mL (≈ 86.4 µM); against Enterococcus faecalis, more than 32 µg/mL; in the experiment with Bacillus subtilis it was 8 µg/mL (≈ 21.6 µM). The result with Escherichia coli, in the experiment with Acinetobacter baumannii, in the experiment on Pseudomonas aeruginosa, with Klebsiella pneumoniae, with Salmonella typhimurium and in the experiment with Shigella dysenteriae was inactive.
Take `CCCCCCc1c(O)ccc(C(=O)c2cc(Cl)c(Cl)[nH]2)c1O`: the MIC with Staphylococcus aureus [1] was determined as 1 µg/mL (≈ 2.81 µM); against Staphylococcus aureus [2], 1 µg/mL (≈ 2.81 µM); against Enterococcus faecium it was 2 µg/mL (≈ 5.61 µM); with Enterococcus faecalis, 2 µg/mL (≈ 5.61 µM); against Bacillus subtilis, 0.5 µg/mL (≈ 1.4 µM). Besides, the result in the experiment with Escherichia coli, in the experiment on Acinetobacter baumannii, in the experiment on Pseudomonas aeruginosa, in the experiment on Klebsiella pneumoniae, with Salmonella typhimurium and in the experiment on Shigella dysenteriae was inactive.
Turning to `CC[C@H](C)CCCc1c(O)ccc2c1O[C@@]1(C=C(Cl)C(=O)N1)C2=O`, the MIC in the experiment with Staphylococcus aureus [1] was more than 32 µg/mL; with Staphylococcus aureus [2] it was more than 32 µg/mL; in the experiment with Enterococcus faecium, more than 32 µg/mL; in the experiment with Enterococcus faecalis, more than 32 µg/mL; in the experiment with Bacillus subtilis, 16 µg/mL (≈ 45.7 µM). The result with Escherichia coli, in the experiment on Acinetobacter baumannii, with Pseudomonas aeruginosa, with Klebsiella pneumoniae, in the experiment on Salmonella typhimurium and with Shigella dysenteriae was inactive.
As to `CCCCCCc1c(O)ccc2c1O[C@]1(C2=O)C(Cl)=C(Cl)C(=O)N1C` [ARMENIASPIROLE A], the minimum inhibitory concentration (MIC) with Staphylococcus aureus [1] is 0.5 µg/mL (≈ 1.3 µM); with Staphylococcus aureus [2] it was 0.5 µg/mL (≈ 1.3 µM); in the experiment on Enterococcus faecium, more than 32 µg/mL; in the experiment with Enterococcus faecalis it was 16 µg/mL (≈ 41.6 µM); with Bacillus subtilis it was 2 µg/mL (≈ 5.2 µM). The outcome in the experiment with Escherichia coli, with Acinetobacter baumannii, in the experiment on Pseudomonas aeruginosa, in the experiment on Klebsiella pneumoniae, with Salmonella typhimurium and in the experiment on Shigella dysenteriae was inactive.
`CC(C)CCCc1c(O)ccc(C(=O)c2cc(Cl)c(Cl)[nH]2)c1O`: the minimal inhibitory concentration (MIC) is 1 µg/mL (≈ 2.81 µM) against Staphylococcus aureus [1]; 1 µg/mL (≈ 2.81 µM) against Staphylococcus aureus [2]; 2 µg/mL (≈ 5.61 µM) in the experiment on Enterococcus faecium; 8 µg/mL (≈ 22.5 µM) against Enterococcus faecalis; 0.5 µg/mL (≈ 1.4 µM) with Bacillus subtilis. The outcome in the experiment with Escherichia coli, in the experiment on Acinetobacter baumannii, with Pseudomonas aeruginosa, in the experiment with Klebsiella pneumoniae, with Salmonella typhimurium and in the experiment on Shigella dysenteriae was inactive.
As to `CC(C)CCCc1c(O)ccc2c1O[C@]1(NC(=O)C(Cl)=C1Cl)C2=O`, the MIC against Staphylococcus aureus [1] was 8 µg/mL (≈ 21.6 µM); in the experiment on Staphylococcus aureus [2] it was 16 µg/mL (≈ 43.2 µM); with Enterococcus faecium, more than 32 µg/mL; in the experiment on Enterococcus faecalis, more than 32 µg/mL; against Bacillus subtilis, 16 µg/mL (≈ 43.2 µM). The outcome in the experiment on Escherichia coli, in the experiment on Acinetobacter baumannii, in the experiment with Pseudomonas aeruginosa, with Klebsiella pneumoniae, in the experiment on Salmonella typhimurium and in the experiment with Shigella dysenteriae was inactive.
In the case of `CC[C@H](C)CCCc1c(O)ccc2c1O[C@]1(NC(=O)C(Cl)=C1Cl)C2=O`, the minimal inhibitory concentration (MIC) is 8 µg/mL (≈ 20.8 µM) in the experiment with Staphylococcus aureus [1]; 8 µg/mL (≈ 20.8 µM) with Staphylococcus aureus [2]; 32 µg/mL (≈ 83.3 µM) with Enterococcus faecium; 32 µg/mL (≈ 83.3 µM) with Enterococcus faecalis; 8 µg/mL (≈ 20.8 µM) against Bacillus subtilis. Also, the outcome with Escherichia coli, in the experiment on Acinetobacter baumannii, in the experiment with Pseudomonas aeruginosa, in the experiment with Klebsiella pneumoniae, in the experiment on Salmonella typhimurium and in the experiment with Shigella dysenteriae was inactive.
As for `CC(C)CCCc1c(O)ccc2c1O[C@@]1(C=C(Cl)C(=O)N1)C2=O`, the MIC against Staphylococcus aureus [1], in the experiment on Staphylococcus aureus [2], in the experiment with Enterococcus faecium, against Enterococcus faecalis and against Bacillus subtilis was more than 32 µg/mL throughout. The outcome with Escherichia coli, in the experiment with Acinetobacter baumannii, in the experiment with Pseudomonas aeruginosa, with Klebsiella pneumoniae, with Salmonella typhimurium and in the experiment on Shigella dysenteriae was inactive.
In the case of `CN[C@H](CC(C)C)C(=O)N[C@H]1C(=O)N[C@@H](CC(N)=O)C(=O)N[C@H]2C(=O)N[C@H]3C(=O)N[C@H](C(=O)N[C@H](C(=O)O)c4cc(O)cc(O)c4-c4cc3ccc4O)[C@H](O)c3ccc(c(Cl)c3)Oc3cc2cc(c3O[C@@H]2O[C@H](CO)[C@@H](O)[C@H](O)[C@H]2O[C@H]2C[C@](C)(N)[C@H](O)[C@H](C)O2)Oc2ccc(cc2Cl)[C@H]1O` [VANCOMYCIN], the figures for the MIC with Enterococcus faecalis and with Bacillus subtilis were 2 µg/mL (≈ 1.38 µM) and 0.25 µg/mL (≈ 0.173 µM), respectively.
As for `CC(C)CCCc1c(O)ccc2c1O[C@@]1(C=C(Cl)C(=O)N1C)C2=O`, the MIC against Staphylococcus aureus [1] was 4 µg/mL (≈ 11.4 µM); against Staphylococcus aureus [2], 16 µg/mL (≈ 45.7 µM); with Enterococcus faecium, more than 32 µg/mL; in the experiment on Enterococcus faecalis, more than 32 µg/mL; in the experiment with Bacillus subtilis, 16 µg/mL (≈ 45.7 µM). In addition, the outcome in the experiment with Escherichia coli, in the experiment on Acinetobacter baumannii, with Pseudomonas aeruginosa, with Klebsiella pneumoniae, in the experiment on Salmonella typhimurium and in the experiment with Shigella dysenteriae was inactive.
For the compound `CCCCCCc1c(O)ccc2c1O[C@@]1(C=C(Cl)C(=O)N1C)C2=O`, the minimum inhibitory concentration (MIC) in the experiment on Staphylococcus aureus [1] was 4 µg/mL (≈ 11.4 µM); in the experiment on Staphylococcus aureus [2], 8 µg/mL (≈ 22.9 µM); in the experiment with Enterococcus faecium, more than 32 µg/mL; against Enterococcus faecalis, more than 32 µg/mL; against Bacillus subtilis, 8 µg/mL (≈ 22.9 µM). The result in the experiment on Escherichia coli, in the experiment with Acinetobacter baumannii, with Pseudomonas aeruginosa, with Klebsiella pneumoniae, in the experiment on Salmonella typhimurium and in the experiment on Shigella dysenteriae was inactive.
Turning to `CCCCCCc1c(O)ccc2c1O[C@@]1(C=C(Cl)C(=O)N1)C2=O`, the MIC with Staphylococcus aureus [1], against Staphylococcus aureus [2], with Enterococcus faecium, against Enterococcus faecalis and in the experiment on Bacillus subtilis was more than 32 µg/mL throughout. For the same compound, the outcome with Escherichia coli, in the experiment on Acinetobacter baumannii, in the experiment on Pseudomonas aeruginosa, with Klebsiella pneumoniae, in the experiment with Salmonella typhimurium and with Shigella dysenteriae was inactive.
Regarding `CC[C@H](C)CCCc1c(O)ccc2c1O[C@]1(C2=O)C(Cl)=C(Cl)C(=O)N1C` [ARMENIASPIROLE C], the MIC in the experiment on Staphylococcus aureus [1] is 0.5 µg/mL (≈ 1.26 µM); against Staphylococcus aureus [2], 0.5 µg/mL (≈ 1.26 µM); against Enterococcus faecium, more than 32 µg/mL; against Enterococcus faecalis it was more than 32 µg/mL; against Bacillus subtilis, 2 µg/mL (≈ 5.02 µM). The outcome with Escherichia coli, in the experiment with Acinetobacter baumannii, with Pseudomonas aeruginosa, in the experiment with Klebsiella pneumoniae, with Salmonella typhimurium and with Shigella dysenteriae was inactive.
For `CC(C)CCCc1c(O)ccc2c1O[C@]1(C2=O)C(Cl)=C(Cl)C(=O)N1C` [ARMENIASPIROLE B], the MIC against Staphylococcus aureus [1] was 0.5 µg/mL (≈ 1.3 µM); with Staphylococcus aureus [2], 2 µg/mL (≈ 5.2 µM); with Enterococcus faecium, more than 32 µg/mL; with Enterococcus faecalis it was 32 µg/mL (≈ 83.3 µM); against Bacillus subtilis, 4 µg/mL (≈ 10.4 µM). Besides, the result in the experiment with Escherichia coli, with Acinetobacter baumannii, with Pseudomonas aeruginosa, in the experiment with Klebsiella pneumoniae, in the experiment on Salmonella typhimurium and in the experiment with Shigella dysenteriae was inactive.
Take `CC[C@H](C)CCCc1c(O)ccc(C(=O)c2cc(Cl)c(Cl)[nH]2)c1O`: the MIC in the experiment with Staphylococcus aureus [1] came out at 1 µg/mL (≈ 2.7 µM); against Staphylococcus aureus [2], 2 µg/mL (≈ 5.4 µM); against Enterococcus faecium, 2 µg/mL (≈ 5.4 µM); against Enterococcus faecalis, 8 µg/mL (≈ 21.6 µM); against Bacillus subtilis, 0.5 µg/mL (≈ 1.35 µM). In addition, the result with Escherichia coli, with Acinetobacter baumannii, in the experiment on Pseudomonas aeruginosa, with Klebsiella pneumoniae, in the experiment on Salmonella typhimurium and in the experiment with Shigella dysenteriae was inactive.
